{"source": "ChEMBL document CHEMBL2346629", "about": "“Discovery and characterization of novel allosteric FAK inhibitors” (Eur J Med Chem, 2013)", "key": {"[1]": {"target": "Mitogen-activated protein kinase kinase kinase kinase 2 (Homo sapiens) (UniProt Q12851)", "assay": "Inhibition of GCK (unknown origin) using [gamma-33P]ATP assessed as residual activity at 3 uM"}, "[2]": {"target": "Ephrin type-B receptor 1 (Homo sapiens) (UniProt P54762)", "sequence (P54762 whole entry)": "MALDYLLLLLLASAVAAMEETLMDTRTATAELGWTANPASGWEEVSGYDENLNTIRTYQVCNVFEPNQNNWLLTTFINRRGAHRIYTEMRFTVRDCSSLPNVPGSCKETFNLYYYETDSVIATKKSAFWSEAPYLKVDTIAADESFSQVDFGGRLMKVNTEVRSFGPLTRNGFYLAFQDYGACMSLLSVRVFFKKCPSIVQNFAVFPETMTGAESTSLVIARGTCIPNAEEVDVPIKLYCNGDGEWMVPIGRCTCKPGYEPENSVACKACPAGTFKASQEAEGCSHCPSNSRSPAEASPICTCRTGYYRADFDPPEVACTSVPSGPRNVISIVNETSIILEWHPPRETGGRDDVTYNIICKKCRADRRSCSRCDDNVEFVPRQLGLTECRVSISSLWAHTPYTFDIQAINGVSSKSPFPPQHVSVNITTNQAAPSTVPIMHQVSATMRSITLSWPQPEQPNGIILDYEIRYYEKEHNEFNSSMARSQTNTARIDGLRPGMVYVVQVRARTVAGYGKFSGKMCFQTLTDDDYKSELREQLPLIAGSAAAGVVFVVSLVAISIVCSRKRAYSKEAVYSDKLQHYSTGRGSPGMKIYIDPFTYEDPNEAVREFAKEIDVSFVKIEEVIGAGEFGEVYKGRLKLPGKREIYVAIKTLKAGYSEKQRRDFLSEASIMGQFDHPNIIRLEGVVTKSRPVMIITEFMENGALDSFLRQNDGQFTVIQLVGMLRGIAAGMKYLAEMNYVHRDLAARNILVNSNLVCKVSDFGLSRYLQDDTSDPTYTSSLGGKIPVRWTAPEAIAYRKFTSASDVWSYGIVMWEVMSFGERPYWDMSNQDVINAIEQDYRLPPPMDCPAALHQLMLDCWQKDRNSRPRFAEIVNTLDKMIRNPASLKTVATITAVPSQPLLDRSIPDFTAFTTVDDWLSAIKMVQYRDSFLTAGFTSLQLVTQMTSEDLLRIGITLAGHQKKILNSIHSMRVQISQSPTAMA", "assay": "Inhibition of EPHB1 (unknown origin) using [gamma-33P]ATP assessed as residual activity at 3 uM", "procedure,_shortened": "(§1)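 Reaction Biology HotSpot radiometric profiling panel of 288 kinases (261 wild-type, 27 mutant). Kinase activity was read out by incorporation of [γ-33P]ATP.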"}, "[3]": {"target": "Ephrin type-A receptor 1 (Homo sapiens) (UniProt P21709)", "assay": "Inhibition of EPHA1 (unknown origin) using [gamma-33P]ATP assessed as residual activity at 3 uM", "procedure,_shortened": "as §1"}, "[4]": {"target": "Protein-tyrosine kinase 6 (Homo sapiens) (UniProt Q13882)", "assay": "Inhibition of BRK (unknown origin) using [gamma-33P]ATP assessed as residual activity at 3 uM", "procedure,_shortened": "(§2)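 Radiometric profiling across 288 kinases (261 wild-type, 27 mutant), run as an outsourced service. Inhibition read out as [gamma-33P]ATP incorporation into substrate.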"}, "[5]": {"target": "Proto-oncogene tyrosine-protein kinase ROS (Homo sapiens) (UniProt P08922)", "assay": "Inhibition of ROS (unknown origin) using [gamma-33P]ATP assessed as residual activity at 3 uM"}, "[6]": {"target": "NUAK family SNF1-like kinase 1 (Homo sapiens) (UniProt O60285)", "assay": "Inhibition of ARK5 (unknown origin) using [gamma-33P]ATP assessed as residual activity at 3 uM", "procedure,_shortened": "as §2"}, "[7]": {"target": "MAP kinase-activated protein kinase 2 (Homo sapiens) (UniProt P49137)", "assay": "Inhibition of MAPKAPK2 (unknown origin) using [gamma-33P]ATP assessed as residual activity at 3 uM", "procedure,_shortened": "(§3)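 Radiometric kinase profiling service covering 288 kinases (261 wild-type, 27 mutant). Inhibition was read as incorporation from [γ-³³P]ATP.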"}, "[8]": {"target": "Ribosomal protein S6 kinase alpha-4 (Homo sapiens) (UniProt O75676)", "sequence (O75676 whole entry, looked up)": "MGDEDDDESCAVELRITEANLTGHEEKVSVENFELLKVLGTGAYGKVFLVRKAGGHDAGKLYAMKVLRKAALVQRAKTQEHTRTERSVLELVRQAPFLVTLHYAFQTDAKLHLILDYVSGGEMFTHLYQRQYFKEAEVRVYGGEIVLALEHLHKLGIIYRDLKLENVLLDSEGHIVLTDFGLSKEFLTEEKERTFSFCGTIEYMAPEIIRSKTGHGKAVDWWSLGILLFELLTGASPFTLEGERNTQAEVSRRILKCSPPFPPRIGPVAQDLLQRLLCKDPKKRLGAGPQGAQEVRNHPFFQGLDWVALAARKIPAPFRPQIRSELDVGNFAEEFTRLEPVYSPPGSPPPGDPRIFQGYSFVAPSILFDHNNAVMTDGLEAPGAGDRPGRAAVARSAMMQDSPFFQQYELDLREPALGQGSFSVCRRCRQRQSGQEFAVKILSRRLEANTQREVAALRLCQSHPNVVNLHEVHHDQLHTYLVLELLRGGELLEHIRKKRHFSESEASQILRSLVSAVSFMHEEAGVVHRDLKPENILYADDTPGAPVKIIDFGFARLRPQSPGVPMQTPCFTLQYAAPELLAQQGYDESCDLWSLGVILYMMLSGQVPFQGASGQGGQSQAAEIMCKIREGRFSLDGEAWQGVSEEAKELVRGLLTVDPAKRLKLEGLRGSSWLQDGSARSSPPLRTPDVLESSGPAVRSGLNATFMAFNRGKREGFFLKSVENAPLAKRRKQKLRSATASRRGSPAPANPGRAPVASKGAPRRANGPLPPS", "assay": "Inhibition of MSK2 (unknown origin) using [gamma-33P]ATP assessed as residual activity at 3 uM"}, "[9]": {"target": "Serine/threonine-protein kinase mTOR (Homo sapiens) (UniProt P42345)", "assay": "Inhibition of mTOR (unknown origin) using [gamma-33P]ATP assessed as residual activity at 3 uM"}, "[10]": {"system": "Proto-oncogene tyrosine-protein kinase receptor Ret (Homo sapiens), P07949 [V804L]", "assay": "Inhibition of RET V804L mutant (unknown origin) using [gamma-33P]ATP assessed as residual activity at 3 uM"}, "[11]": {"target": "Mitogen-activated protein kinase kinase kinase kinase 4 (Homo sapiens, UniProt O95819)", "assay": "Inhibition of HGK (unknown origin) using [gamma-33P]ATP assessed as residual activity at 3 uM"}, "[12]": {"target": "Vascular endothelial growth factor receptor 2 (Homo sapiens) (UniProt P35968)", "sequence (P35968 whole entry)": "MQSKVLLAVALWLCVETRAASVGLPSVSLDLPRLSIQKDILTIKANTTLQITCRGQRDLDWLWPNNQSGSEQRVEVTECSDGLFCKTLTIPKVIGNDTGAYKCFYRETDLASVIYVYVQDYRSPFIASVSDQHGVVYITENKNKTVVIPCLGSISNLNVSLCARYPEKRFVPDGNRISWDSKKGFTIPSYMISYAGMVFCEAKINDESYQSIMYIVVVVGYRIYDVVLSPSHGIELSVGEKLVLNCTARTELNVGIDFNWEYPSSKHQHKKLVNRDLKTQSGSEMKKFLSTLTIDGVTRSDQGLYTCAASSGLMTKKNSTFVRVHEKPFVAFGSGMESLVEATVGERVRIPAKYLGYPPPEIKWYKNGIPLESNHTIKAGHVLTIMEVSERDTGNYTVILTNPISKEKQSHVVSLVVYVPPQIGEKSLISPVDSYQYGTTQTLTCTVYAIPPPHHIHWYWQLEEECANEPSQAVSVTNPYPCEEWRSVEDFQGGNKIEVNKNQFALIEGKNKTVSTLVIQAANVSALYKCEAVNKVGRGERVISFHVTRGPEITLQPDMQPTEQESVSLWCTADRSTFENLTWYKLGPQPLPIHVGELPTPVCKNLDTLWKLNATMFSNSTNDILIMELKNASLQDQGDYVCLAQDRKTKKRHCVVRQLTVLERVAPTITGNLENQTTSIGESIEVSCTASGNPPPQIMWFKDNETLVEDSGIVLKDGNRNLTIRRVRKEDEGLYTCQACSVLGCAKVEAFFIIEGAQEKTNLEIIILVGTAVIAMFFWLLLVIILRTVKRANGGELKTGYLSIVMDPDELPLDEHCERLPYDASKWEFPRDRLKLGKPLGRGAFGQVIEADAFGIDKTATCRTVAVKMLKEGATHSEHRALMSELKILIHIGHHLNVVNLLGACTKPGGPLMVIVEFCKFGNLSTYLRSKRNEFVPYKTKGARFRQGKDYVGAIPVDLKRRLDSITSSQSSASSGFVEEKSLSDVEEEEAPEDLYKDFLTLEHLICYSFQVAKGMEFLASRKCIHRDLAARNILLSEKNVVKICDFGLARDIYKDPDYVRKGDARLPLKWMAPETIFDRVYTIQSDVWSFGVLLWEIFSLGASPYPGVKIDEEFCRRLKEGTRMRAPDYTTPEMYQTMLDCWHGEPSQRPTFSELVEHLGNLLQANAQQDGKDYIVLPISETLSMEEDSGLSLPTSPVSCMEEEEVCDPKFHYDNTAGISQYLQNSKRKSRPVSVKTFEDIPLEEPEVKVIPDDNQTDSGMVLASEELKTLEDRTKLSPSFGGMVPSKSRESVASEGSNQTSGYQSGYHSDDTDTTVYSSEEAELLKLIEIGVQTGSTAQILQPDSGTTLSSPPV", "assay": "Inhibition of KDR (unknown origin) using [gamma-33P]ATP assessed as residual activity at 3 uM", "procedure,_shortened": "as §3"}, "[13]": {"system": "Fibroblast growth factor receptor 1 (Homo sapiens), P11362 [V561M]", "assay": "Inhibition of FGFR1 V561M mutant (unknown origin) using [gamma-33P]ATP assessed as residual activity at 3 uM", "procedure,_shortened": "as §1"}, "[14]": {"target": "LIM domain kinase 1 (Homo sapiens) (UniProt P53667)", "sequence (P53667 whole entry, looked up, the tested form may be a part)": "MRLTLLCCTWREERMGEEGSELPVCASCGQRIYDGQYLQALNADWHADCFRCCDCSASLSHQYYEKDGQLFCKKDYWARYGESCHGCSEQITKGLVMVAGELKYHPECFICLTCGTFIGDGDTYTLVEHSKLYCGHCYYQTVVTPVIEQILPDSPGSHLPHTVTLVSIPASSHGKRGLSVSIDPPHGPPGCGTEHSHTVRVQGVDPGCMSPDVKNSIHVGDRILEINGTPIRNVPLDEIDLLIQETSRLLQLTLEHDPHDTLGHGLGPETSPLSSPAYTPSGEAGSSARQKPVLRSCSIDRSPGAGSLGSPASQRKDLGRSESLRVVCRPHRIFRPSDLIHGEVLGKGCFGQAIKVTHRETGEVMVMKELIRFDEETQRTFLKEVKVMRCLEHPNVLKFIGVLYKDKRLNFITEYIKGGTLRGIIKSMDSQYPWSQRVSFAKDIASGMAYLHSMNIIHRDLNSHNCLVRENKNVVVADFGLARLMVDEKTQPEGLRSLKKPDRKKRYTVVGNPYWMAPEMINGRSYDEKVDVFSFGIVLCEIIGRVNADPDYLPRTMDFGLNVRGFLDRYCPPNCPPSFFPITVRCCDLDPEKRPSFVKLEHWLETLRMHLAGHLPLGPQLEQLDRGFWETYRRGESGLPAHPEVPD", "assay": "Inhibition of LIMK1 (unknown origin) using [gamma-33P]ATP assessed as residual activity at 3 uM", "procedure,_shortened": "as §3"}, "[15]": {"target": "Serine/threonine-protein kinase PLK1 (Homo sapiens) (UniProt P53350)", "assay": "Inhibition of PLK1 (unknown origin) using [gamma-33P]ATP assessed as residual activity at 3 uM"}, "[16]": {"system": "Tyrosine-protein kinase BTK (Homo sapiens), Q06187 [E41K]", "assay": "Inhibition of BTK E41K mutant (unknown origin) using [gamma-33P]ATP assessed as residual activity at 3 uM", "procedure,_shortened": "as §2"}, "[17]": {"target": "Casein kinase I isoform delta (Homo sapiens) (UniProt P48730)", "assay": "Inhibition of CK1d (unknown origin) using [gamma-33P]ATP assessed as residual activity at 3 uM", "procedure,_shortened": "as §2"}, "[18]": {"target": "Proto-oncogene tyrosine-protein kinase Src (Homo sapiens) (UniProt P12931)", "assay": "Inhibition of c-Src (unknown origin) using [gamma-33P]ATP assessed as residual activity at 3 uM"}, "[19]": {"target": "3-phosphoinositide-dependent protein kinase 1 (Homo sapiens) (UniProt O15530)", "assay": "Inhibition of PDK1 (unknown origin) using [gamma-33P]ATP assessed as residual activity at 3 uM"}, "[20]": {"target": "Serine/threonine-protein kinase 33 (Homo sapiens) (UniProt Q9BYT3)", "assay": "Inhibition of STK33 (unknown origin) using [gamma-33P]ATP assessed as residual activity at 3 uM"}, "[21]": {"target": "ALK tyrosine kinase receptor (Homo sapiens) (UniProt Q9UM73)", "assay": "Inhibition of ALK (unknown origin) using [gamma-33P]ATP assessed as residual activity at 3 uM", "procedure,_shortened": "as §2"}, "[22]": {"target": "Ephrin type-A receptor 3 (Homo sapiens) (UniProt P29320)", "assay": "Inhibition of EPHA3 (unknown origin) using [gamma-33P]ATP assessed as residual activity at 3 uM", "procedure,_shortened": "as §1"}, "[23]": {"system": "Tyrosine-protein kinase ABL1 (Homo sapiens), P00519 [M351T]", "assay": "Inhibition of ABL1 M351T mutant (unknown origin) using [gamma-33P]ATP assessed as residual activity at 3 uM", "procedure,_shortened": "as §2"}, "[24]": {"target": "Calcium/calmodulin-dependent protein kinase type 1D (Homo sapiens) (UniProt Q8IU85)", "assay": "Inhibition of CAMK1d (unknown origin) using [gamma-33P]ATP assessed as residual activity at 3 uM", "procedure,_shortened": "as §2"}, "[25]": {"target": "SRSF protein kinase 2 (Homo sapiens) (UniProt P78362)", "assay": "Inhibition of SRPK2 (unknown origin) using [gamma-33P]ATP assessed as residual activity at 3 uM"}, "[26]": {"target": "Discoidin domain-containing receptor 2 (Homo sapiens) (UniProt Q16832)", "assay": "Inhibition of DDR2 (unknown origin) using [gamma-33P]ATP assessed as residual activity at 3 uM", "procedure,_shortened": "as §1"}, "[27]": {"target": "Serine/threonine-protein kinase SIK2 (Homo sapiens) (UniProt Q9H0K1)", "assay": "Inhibition of SIK2 (unknown origin) using [gamma-33P]ATP assessed as residual activity at 3 uM"}, "[28]": {"target": "Mitogen-activated protein kinase 9 (Homo sapiens) (UniProt P45984)", "assay": "Inhibition of JNK2a2 (unknown origin) using [gamma-33P]ATP assessed as residual activity at 3 uM", "procedure,_shortened": "as §3"}, "[29]": {"target": "Calcium/calmodulin-dependent protein kinase type II subunit delta (Homo sapiens) (UniProt Q13557)", "assay": "Inhibition of CAMK2d (unknown origin) using [gamma-33P]ATP assessed as residual activity at 3 uM", "procedure,_shortened": "as §2"}, "[30]": {"target": "TGF-beta receptor type-1 (Homo sapiens) (UniProt P36897)", "assay": "Inhibition of ALK5 (unknown origin) using [gamma-33P]ATP assessed as residual activity at 3 uM", "procedure,_shortened": "as §2"}, "[31]": {"target": "Cytoplasmic tyrosine-protein kinase BMX (Homo sapiens) (UniProt P51813)", "sequence (P51813 whole entry)": "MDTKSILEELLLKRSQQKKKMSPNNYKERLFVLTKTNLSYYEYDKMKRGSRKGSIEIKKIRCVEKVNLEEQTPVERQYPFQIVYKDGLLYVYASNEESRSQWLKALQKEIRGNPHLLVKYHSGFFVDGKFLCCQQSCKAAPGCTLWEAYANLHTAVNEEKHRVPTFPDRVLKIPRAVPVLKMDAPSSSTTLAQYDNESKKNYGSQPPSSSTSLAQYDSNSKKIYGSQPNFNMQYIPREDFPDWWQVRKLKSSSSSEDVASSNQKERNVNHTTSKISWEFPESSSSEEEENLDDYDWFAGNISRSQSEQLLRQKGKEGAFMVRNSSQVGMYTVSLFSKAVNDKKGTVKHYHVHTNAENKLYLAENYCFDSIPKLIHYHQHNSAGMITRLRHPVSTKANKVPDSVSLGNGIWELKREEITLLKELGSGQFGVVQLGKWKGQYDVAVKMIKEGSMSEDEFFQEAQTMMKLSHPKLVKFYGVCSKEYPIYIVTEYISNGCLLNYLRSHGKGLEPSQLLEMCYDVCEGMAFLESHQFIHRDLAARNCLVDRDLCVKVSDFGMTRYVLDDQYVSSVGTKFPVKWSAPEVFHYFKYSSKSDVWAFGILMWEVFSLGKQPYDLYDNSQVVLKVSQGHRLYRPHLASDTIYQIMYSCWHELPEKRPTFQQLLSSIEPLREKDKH", "assay": "Inhibition of BMX (unknown origin) using [gamma-33P]ATP assessed as residual activity at 3 uM", "procedure,_shortened": "as §2"}, "[32]": {"target": "Homeodomain-interacting protein kinase 4 (Homo sapiens) (UniProt Q8NE63)", "sequence (Q8NE63 whole entry)": "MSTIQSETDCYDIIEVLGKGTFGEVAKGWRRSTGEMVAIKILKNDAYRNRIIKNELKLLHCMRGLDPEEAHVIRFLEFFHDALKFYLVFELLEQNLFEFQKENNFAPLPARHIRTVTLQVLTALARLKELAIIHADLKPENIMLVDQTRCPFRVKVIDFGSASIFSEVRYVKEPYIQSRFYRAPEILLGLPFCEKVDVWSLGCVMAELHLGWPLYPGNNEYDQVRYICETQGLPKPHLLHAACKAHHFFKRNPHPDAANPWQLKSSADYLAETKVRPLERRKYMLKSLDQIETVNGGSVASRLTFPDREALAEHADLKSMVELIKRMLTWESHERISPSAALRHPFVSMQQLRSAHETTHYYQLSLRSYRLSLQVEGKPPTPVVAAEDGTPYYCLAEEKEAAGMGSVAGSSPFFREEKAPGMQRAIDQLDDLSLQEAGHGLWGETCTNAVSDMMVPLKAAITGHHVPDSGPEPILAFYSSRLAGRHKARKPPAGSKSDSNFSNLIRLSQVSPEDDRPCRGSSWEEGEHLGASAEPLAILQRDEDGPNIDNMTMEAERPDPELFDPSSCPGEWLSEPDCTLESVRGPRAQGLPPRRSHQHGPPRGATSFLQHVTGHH", "assay": "Inhibition of HIPK4 (unknown origin) using [gamma-33P]ATP assessed as residual activity at 3 uM", "procedure,_shortened": "as §3"}}, "data": [{"smiles": "CCc1ccc(-c2ccc3c(c2)-c2[nH]ncc2S(=O)(=O)N3C)cc1", "values": [{"measurement": "Activity", "setting": "[1]", "value": 40, "unit": "%"}, {"measurement": "Activity", "setting": "[2]", "value": 80, "unit": "%"}, {"measurement": "Activity", "setting": "[3]", "value": 95, "unit": "%"}, {"measurement": "Activity", "setting": "[4]", "value": 73, "unit": "%"}, {"measurement": "Activity", "setting": "[5]", "value": 95, "unit": "%"}, {"measurement": "Activity", "setting": "[6]", "value": 84, "unit": "%"}, {"measurement": "Activity", "setting": "[7]", "value": 97, "unit": "%"}, {"measurement": "Activity", "setting": "[8]", "value": 98, "unit": "%"}, {"measurement": "Activity", "setting": "[9]", "value": 100, "unit": "%"}, {"measurement": "Activity", "setting": "[10]", "value": 94, "unit": "%"}, {"measurement": "Activity", "setting": "[11]", "value": 25, "unit": "%"}, {"measurement": "Activity", "setting": "[12]", "value": 86, "unit": "%"}, {"measurement": "Activity", "setting": "[13]", "value": 98, "unit": "%"}, {"measurement": "Activity", "setting": "[14]", "value": 86, "unit": "%"}, {"measurement": "Activity", "setting": "[15]", "value": 96, "unit": "%"}, {"measurement": "Activity", "setting": "[16]", "value": 100, "unit": "%"}, {"measurement": "Activity", "setting": "[17]", "value": 94, "unit": "%"}, {"measurement": "Activity", "setting": "[18]", "value": 58, "unit": "%"}, {"measurement": "Activity", "setting": "[19]", "value": 95, "unit": "%"}, {"measurement": "Activity", "setting": "[20]", "value": 94, "unit": "%"}, {"measurement": "Activity", "setting": "[21]", "value": 88, "unit": "%"}, {"measurement": "Activity", "setting": "[22]", "value": 97, "unit": "%"}, {"measurement": "Activity", "setting": "[23]", "value": 66, "unit": "%"}, {"measurement": "Activity", "setting": "[24]", "value": 85, "unit": "%"}, {"measurement": "Activity", "setting": "[25]", "value": 102, "unit": "%"}, {"measurement": "Activity", "setting": "[26]", "value": 96, "unit": "%"}, {"measurement": "Activity", "setting": "[27]", "value": 103, "unit": "%"}, {"measurement": "Activity", "setting": "[28]", "value": 98, "unit": "%"}, {"measurement": "Activity", "setting": "[29]", "value": 95, "unit": "%"}, {"measurement": "Activity", "setting": "[30]", "value": 89, "unit": "%"}, {"measurement": "Activity", "setting": "[31]", "value": 93, "unit": "%"}, {"measurement": "Activity", "setting": "[32]", "value": 91, "unit": "%"}]}]}
